Measurements: PMC8381683 (Pharmacology Research & Perspectives, 2021)
Like-named read-outs stand apart in the source and are kept apart here.

Columns and labels:
[1] = tested on: DA turnover in the rat striatum; experiment: In vivo DA turnover and serotonin biomarkers in the rat striatum
C57BL/6J mice [2] = experiment: Food intake in the mouse; type: in vivo
Method in brief: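 C57BL/6J mice (24–26 g) single-housed on a reversed 12 h/12 h cycle, lights off at 9:00 a.m. Test compound given p.o. (vehicle 1% methylcellulose in water, 10 ml/kg) or i.p. 15 min before lights-off. Food consumption recorded at 1:00 p.m., 4 h after lights-off. 8 mice per group.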

[3] = molecular target: human H3 histamine receptor (Homo sapiens, UniProt Q9Y5N1); experiment: [35S]-GTPγS functional binding assay on the H3 histamine receptor; type: biochemical
Sequence of human H3 histamine receptor (Q9Y5N1 whole entry): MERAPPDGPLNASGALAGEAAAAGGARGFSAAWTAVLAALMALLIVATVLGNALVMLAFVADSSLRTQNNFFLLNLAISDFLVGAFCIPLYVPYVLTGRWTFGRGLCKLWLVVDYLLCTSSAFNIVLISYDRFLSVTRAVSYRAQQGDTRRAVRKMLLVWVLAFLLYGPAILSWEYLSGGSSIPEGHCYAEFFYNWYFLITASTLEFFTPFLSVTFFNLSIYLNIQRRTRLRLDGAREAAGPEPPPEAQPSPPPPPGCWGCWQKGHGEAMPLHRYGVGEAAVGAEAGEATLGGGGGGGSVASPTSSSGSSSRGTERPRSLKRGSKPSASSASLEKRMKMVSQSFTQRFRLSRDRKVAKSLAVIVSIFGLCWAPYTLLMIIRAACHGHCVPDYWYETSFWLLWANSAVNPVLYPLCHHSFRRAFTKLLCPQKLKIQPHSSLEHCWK

human DAT (SLC6A3) = human DAT (SLC6A3) (Homo sapiens, UniProt Q01959); experiment: cell-based
Sequence of human DAT (SLC6A3) (Q01959 whole entry): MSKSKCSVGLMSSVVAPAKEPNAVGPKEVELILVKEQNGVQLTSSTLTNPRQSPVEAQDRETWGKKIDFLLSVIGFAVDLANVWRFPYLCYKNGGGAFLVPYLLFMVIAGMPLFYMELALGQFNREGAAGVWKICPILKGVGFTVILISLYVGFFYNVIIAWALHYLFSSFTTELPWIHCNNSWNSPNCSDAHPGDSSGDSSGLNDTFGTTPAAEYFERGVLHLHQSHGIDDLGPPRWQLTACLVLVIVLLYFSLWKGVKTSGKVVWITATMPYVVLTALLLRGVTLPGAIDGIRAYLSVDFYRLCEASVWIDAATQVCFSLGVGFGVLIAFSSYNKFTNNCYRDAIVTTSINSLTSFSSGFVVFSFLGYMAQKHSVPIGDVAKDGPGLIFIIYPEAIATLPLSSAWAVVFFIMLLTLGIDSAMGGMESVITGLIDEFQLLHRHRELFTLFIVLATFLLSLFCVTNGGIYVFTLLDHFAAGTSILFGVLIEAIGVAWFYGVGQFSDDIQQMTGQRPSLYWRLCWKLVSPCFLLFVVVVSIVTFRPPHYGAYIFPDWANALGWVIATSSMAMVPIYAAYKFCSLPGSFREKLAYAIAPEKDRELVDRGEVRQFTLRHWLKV

human NET (SLC6A2) = human NET (SLC6A2) (Homo sapiens, UniProt P23975); experiment: fluorescence-based neurotransmitter transporter uptake assay, NET; type: cell-based
Sequence of human NET (SLC6A2) (P23975 1-628 isoform P23975-2): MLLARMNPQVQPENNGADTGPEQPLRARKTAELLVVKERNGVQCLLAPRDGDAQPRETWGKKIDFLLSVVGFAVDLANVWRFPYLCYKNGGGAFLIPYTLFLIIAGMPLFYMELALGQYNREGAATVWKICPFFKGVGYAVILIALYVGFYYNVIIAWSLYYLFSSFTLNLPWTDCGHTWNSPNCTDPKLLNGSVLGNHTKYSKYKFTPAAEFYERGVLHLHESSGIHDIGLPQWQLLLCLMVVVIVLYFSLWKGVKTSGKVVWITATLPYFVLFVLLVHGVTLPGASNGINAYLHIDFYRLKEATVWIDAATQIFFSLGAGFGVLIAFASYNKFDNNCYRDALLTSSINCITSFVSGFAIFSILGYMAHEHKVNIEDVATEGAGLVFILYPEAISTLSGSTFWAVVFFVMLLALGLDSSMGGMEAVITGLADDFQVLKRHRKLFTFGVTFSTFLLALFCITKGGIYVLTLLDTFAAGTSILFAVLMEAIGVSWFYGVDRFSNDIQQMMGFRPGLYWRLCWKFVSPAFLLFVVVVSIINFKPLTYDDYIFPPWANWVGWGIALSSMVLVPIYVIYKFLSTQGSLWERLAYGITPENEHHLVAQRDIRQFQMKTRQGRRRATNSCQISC

human SERT (SLC6A4) = human SERT (SLC6A4) (Homo sapiens, UniProt P31645); experiment: cell-based; type: cell-based
Sequence of human SERT (SLC6A4) (P31645 whole entry): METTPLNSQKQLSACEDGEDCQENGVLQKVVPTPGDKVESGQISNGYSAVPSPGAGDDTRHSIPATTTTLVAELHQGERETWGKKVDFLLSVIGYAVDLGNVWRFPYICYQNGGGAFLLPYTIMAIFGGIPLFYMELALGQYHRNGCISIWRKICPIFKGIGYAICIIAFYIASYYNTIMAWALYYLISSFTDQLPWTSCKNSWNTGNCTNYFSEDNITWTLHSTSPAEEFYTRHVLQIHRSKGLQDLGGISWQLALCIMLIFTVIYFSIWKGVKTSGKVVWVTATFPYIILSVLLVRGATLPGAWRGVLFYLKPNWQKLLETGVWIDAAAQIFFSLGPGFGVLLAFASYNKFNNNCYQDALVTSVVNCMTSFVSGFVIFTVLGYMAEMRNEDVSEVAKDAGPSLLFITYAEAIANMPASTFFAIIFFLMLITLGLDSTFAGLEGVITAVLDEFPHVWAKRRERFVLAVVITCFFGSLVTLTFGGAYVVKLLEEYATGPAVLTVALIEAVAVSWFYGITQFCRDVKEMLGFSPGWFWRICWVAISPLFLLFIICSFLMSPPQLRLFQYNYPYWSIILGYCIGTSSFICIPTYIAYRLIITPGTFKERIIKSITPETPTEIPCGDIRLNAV

[4] = tested on: extracellular DA in the rat nucleus accumbens; experiment: In vivo microdialysis in the rat nucleus accumbens; conditions: p.o.
Method in brief: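 Under chloral hydrate (400 mg/kg i.p.), rats received a stereotaxic guide cannula in nucleus accumbens (AP +1.2 mm from bregma, […], DV −5.8 mm from dura). Recovery ≥5 days, single-housed. In freely moving rats, extracellular DA sampled via a 2-mm microdialysis probe after oral test compound or vehicle (1% methylcellulose in water, 5 ml/kg). n=5–8. ANOVA/Dunnett versus vehicle.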

[5] = tested on: tele-methylhistamine in the brain of mice; experiment: Assay of tele-methylhistamine in the brain of mice; type: in vivo, mouse; conditions: 30 and 100 mg/kg, p.o., 90 min after treatment
Method in brief: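 Male OF1 mice (22–25 g) fasted 16 h, then dosed orally with test compound or vehicle (1% methylcellulose in water, 10 ml/kg). Killed 90 min later. Brain homogenised in 10 volumes ice-cold 0.4 N perchloric acid and centrifuged 2000 g, 30 min, 4℃. Supernatant stored at −20℃. Tele-methylhistamine measured by enzyme immunoassay.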

C57BL/6J mice [6] = experiment: Spontaneous locomotor activity in the mouse; type: in vivo; conditions: p.o.
male Wistar rats = experiment: Behavioral drug sensitization in the rat; type: in vivo
Method in brief: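 Male Wistar rats (240–270 g) habituated 1 h in the test room before each daily session. Dosed p.o. (vehicle 1% methylcellulose, 4 ml/kg) or i.p. (saline) immediately before placement in the same dim (5 lux) 76×76 cm open field. Five sessions between 1 and 5 p.m. on 5 successive days. Locomotion video-tracked for 40 min. n=5–6. ANOVA/Fisher's LSD versus vehicle; paired t test versus day 1.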

[7] = for Brain AUC0-8h / Brain C max / Brain C max (molar): 10 mg/kg, p.o., male Swiss mice; for Brain C max at pharmacologically active doses / Brain C max at pharmacologically active doses (molar): male, Swiss, mouse, in vivo, po
[8] = cited from earlier work
in vivo = conditions: male, Swiss, mouse, po, 10 mg/kg
C57BL/6J mice [9] = experiment: Effect of pitolisant on solriamfetol- or modafinil-induced locomotor activity; type: in vivo, mouse; conditions: pitolisant 20 mg/kg, p.o.
[10] = 10 mg/kg, p.o., male Swiss mice, ref Ligneau et al. 29, cited from earlier work
[11] = tested on: extracellular DA in the rat nucleus accumbens; conditions: cited from earlier work
[12] = tested on: tele-methylhistamine in the brain of mice; conditions: cited from earlier work
[13] = D-amphetamine i.p., dose and time not given
[14] = 64 mg/kg, i.p., fifth day of repeated administration

C[C@H](N)Cc1ccccc1 [D‐amphetamine]
change of DA in the rat striatum [1, 13]: +25% | change of DOPAC in the rat striatum [1, 13]: −15% | decrease in food consumption compared with controls (4 h) (C57BL/6J mice [2]; 3 mg/kg, i.p.): 56%

NC(=O)OC[C@H](N)Cc1ccccc1 [Solriamfetol]
Kb [3]: > 10 µM | Ki (human DAT (SLC6A3)): 2.4 µM | Ki (human NET (SLC6A2)): 4.8 µM | Ki (human SERT (SLC6A4)): > 10 µM | hSERT Ki (human SERT (SLC6A4); HEK293 cells expressing human SERT, Ki from IC50 by Cheng-Prusoff): inactive | change of DOPAC in the rat striatum ([1]; 30 mg/kg, p.o., 60 min): −11% | effect on DOPAC/DA ratio relative to that of D-amphetamine (2 mg/kg, i.p.) ([1]; 30 mg/kg, p.o., 60 min): about 50% | change of DA in the rat striatum ([1]; 30 mg/kg, p.o., 60 min, not significant): +4% | decrease in the DOPAC/DA ratio in the rat striatum ([1]; 30 mg/kg, p.o., 60 min after the dose): 14% | effect on 5-HIAA/5-HT ratio in the rat striatum ([1]; 3 and 30 mg/kg, p.o., 60 min after dosage): No effect | effect on extracellular levels of DA in the nucleus accumbens ([4]; 30 mg/kg): no effects | increase of extracellular levels of DA in the nucleus accumbens ([4]; 100 mg/kg, 30 min after administration): +138 % of basal levels | AUC of extracellular DA (% basal dopamine level), enhancement ([4]; 100 mg/kg, 90 min (1.5 h) post-administration period): 123% | effect on tele-methylhistamine levels in the brain of mice [5]: no significant effect | effect on tele-methylhistamine levels in the brain of mice ([5]; listed as solriamfetol): no effect | effect on cumulative locomotor activity over 5.5 h post-dosing (C57BL/6J mice [6]; 30 mg/kg): no effect | locomotor effect in rats (male Wistar rats; 60 mg/kg, p.o., over the 5-day repeated administration period): no significant locomotion effect | locomotor effect in rats (male Wistar rats; 100 mg/kg, p.o., acute): no acute effects | increase of rat locomotor activity versus controls (male Wistar rats; 100 mg/kg, p.o., day 5): 185% | increase of rat locomotor activity versus same treated rats at day 1 (male Wistar rats; 100 mg/kg, p.o., day 5): 106% | inhibition of food intake (4 h) (C57BL/6J mice [2]; 30 mg/kg, p.o.): 25% | inhibition of food intake (4 h) (C57BL/6J mice [2]; 100 mg/kg, p.o.): 40% | Brain AUC0-8h [7]: 10 990 ng/g × h | Brain C max [7]: 3935 ± 452 ng/g | Brain C max (molar) [7]: 20 µM | Brain C max at pharmacologically active doses [7]: 12 000-40 000 | Brain C max at pharmacologically active doses (molar) [7]: 60–200 µM | plasma exposure (C max) in human at therapeutic dose ([8]; at 150 mg): ~ 820 ng/ml | AUC(0-t) (in vivo): 1150 ng·h/mL | Kp (in vivo): 9.6

Cl.Clc1ccc(CCCOCCCN2CCCCC2)cc1 [Pitolisant, 1‐{3‐[3‐(4‐Chlorophenyl)propoxy]propyl}piperidine, hydrochloride]
Ki (human DAT (SLC6A3)): 4.1 µM | Ki (human NET (SLC6A2)): 2.5 µM | Ki (human SERT (SLC6A4)): 5.79 µM | effect on cumulative locomotor activity over 5.5 h post-dosing (C57BL/6J mice [6]; 10 and 20 mg/kg): no significant effect | reduction of modafinil-induced hyperlocomotion (C57BL/6J mice [9]; modafinil 64 mg/kg): 58% | effect on modafinil-induced hyperlocomotion (C57BL/6J mice [9]; modafinil 128 mg/kg): not further reduced | effect on solriamfetol-induced hyperlocomotion (C57BL/6J mice [9]; solriamfetol 30 mg/kg): fully normalized | reduction of solriamfetol-induced hyperlocomotion (C57BL/6J mice [9]; solriamfetol 100 mg/kg): 68% | locomotor effect in rats (male Wistar rats; 10 mg/kg, i.p., acute or after 5-day-repeated administrations): no hyperlocomotion effects | effect on food intake during the initial 4 h of the night phase (C57BL/6J mice [2]; 10 and 20 mg/kg, p.o.): did not modify | Brain C max at pharmacologically active doses [7]: 10 000-20 000 | Brain C max at pharmacologically active doses (molar) [7]: 35–70 µM | Brain/plasma AUC ratio ([10]; AUC0-8h): 23.5 | Brain AUC0-8h [10]: 34 686 ng/g × h | Brain C max (molar) [10]: 35 µM | Brain T max [10]: 30 min | Plasma AUC0-8h [10]: 1475 ng·h/mL | Plasma C max [10]: 441 ± 69 ng/mL | Plasma T max [10]: 30 min | effect on levels of extracellular DA in the rat nucleus accumbens [11]: no effect | ED50, enhancement of brain tele-methylhistamine level ([12]; p.o., in mice): 1.6 mg/kg | plasma exposure (C max) in human at therapeutic dose ([8]; at 40 mg): ~ 36 ng/ml

NC(=O)C[S+]([O-])C(c1ccccc1)c1ccccc1 (stereo not drawn) [Modafinil]
Kb [3]: > 10 µM | Ki (human NET (SLC6A2)): > 10 µM | hNET Ki (human NET (SLC6A2); CHO cells expressing human NET, Ki from IC50 by Cheng-Prusoff): inactive | increase of rat locomotor activity versus controls (male Wistar rats; 64 mg/kg, i.p., acute administration (day 1)): +145% | increase of rat locomotor activity versus control rats (male Wistar rats; [14]): 419% | increase of rat locomotor activity versus same treated rats at day 1 (male Wistar rats; [14]): 53% | reduction in food intake (4 h) (C57BL/6J mice [2]; 64 mg/kg, p.o.): 40% | reduction in food intake (4 h) (C57BL/6J mice [2]; 96 mg/kg, p.o.): 76% | reduction in food intake (4 h) (C57BL/6J mice [2]; 128 mg/kg, p.o.): 96% | Brain AUC0-8h [7]: 2298 ng·h/g | Brain C max [7]: 965 ± 156 ng/g | Brain C max (molar) [7]: 3.5 µM | Brain C max at pharmacologically active doses [7]: 6000-12 000 | Brain C max at pharmacologically active doses (molar) [7]: 22–45 µM | potency in enhancing brain tele-methylhistamine level compared with pitolisant ([12]; mice): less potent | AUC(0-t) (in vivo): 2160 ng·h/mL | Kp (in vivo): 1.1
